{"source": "ChEMBL document CHEMBL1914285", "about": "“Identification of new antimalarial leads by use of virtual screening against cytochrome bc₁” (Bioorg Med Chem, 2011)", "data": [{"tested_on": "Plasmodium falciparum", "assay": "Antiplasmodial activity against chloroquine-resistant Plasmodium falciparum W2 infected in human erythrocytes after 48 hrs by FACS analysis", "format": "functional, organism-based", "settings": "W2, 48 h", "procedure,_shortened": "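Ring-stage W2-infected human RBCs at ~1% parasitemia, sorbitol (5%) synchronized; 48 h at 37 °C with compounds in RPMI-1640, 25 mM HEPES pH 7.4, 10% heat-inactivated human serum (or 0.5% Albumax/2% human serum), 100 hypoxanthine, 3% O2/5% CO2/91% N2. Cells fixed in 2% HCHO, stained with 1 nM YOYO-1 (NH4Cl/Triton X-100), flow cytometry at ex 488/em 520 nm; IC50 by curve fitting.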", "units": {"IC50": "µM"}, "values": [{"smiles": "CSCCC(N)c1nc(C(=O)CC(Cc2c[nH]c3ccccc23)C(N)=O)cs1", "note": "(stereo not drawn)", "IC50": "> 50"}, {"smiles": "Cc1nc2ccccc2nc1CSCc1ccco1", "IC50": "> 50"}, {"smiles": "Cc1ccc(C)n1CCSc1nc(N)cc(N)n1", "IC50": "> 50"}, {"smiles": "Cn1c(SCc2nc(-c3ccc(Cl)cc3)no2)nnc1-c1c[nH]c2ccccc12", "IC50": "> 50"}, {"smiles": "O=C(NCc1cccnc1)C1CCC(Cn2c(=S)[nH]c3ccccc3c2=O)CC1", "note": "(stereo not drawn)", "IC50": 1.97}, {"smiles": "COc1ccc(-c2noc(CSc3nnc(-c4c[nH]c5ccccc45)n3C)n2)cc1OC", "IC50": 12.1}, {"smiles": "Cc1ccccc1OCCSc1nnc(-c2c[nH]c3ccccc23)n1C", "IC50": 6.69}, {"smiles": "CCn1c(SCc2nc(-c3cccs3)no2)nnc1-c1c[nH]c2ccccc12", "IC50": 28.5}, {"smiles": "O=C(CSc1nnc(-c2c[nH]c3ccccc23)o1)c1ccc2c(c1)OCCO2", "IC50": "> 50"}, {"smiles": "COc1ccc(NC(=O)CCCn2c(=S)[nH]c3ccccc3c2=O)cc1OC", "IC50": "> 50"}, {"smiles": "Cc1ccc(NC(=O)CSc2nc(O)cc(NS(=O)(=O)c3ccccc3)n2)cc1", "IC50": "> 50"}, {"smiles": "Cc1ccc(CNC(=O)CCn2c(=S)[nH]c3cc4c(cc3c2=O)OCO4)o1", "IC50": "> 50"}, {"smiles": "Cn1c(SCc2nc(-c3cccs3)no2)nnc1-c1c[nH]c2ccccc12", "IC50": 29.5}, {"smiles": "NC(=O)C(CC(=O)c1csc(C2CCCNC2)n1)Cc1c[nH]c2ccccc12", "note": "(stereo not drawn)", "IC50": "> 50"}, {"smiles": "O=C(NCc1ccoc1)C1CCC(Cn2c(=S)[nH]c3ccccc3c2=O)CC1", "note": "(stereo not drawn)", "IC50": "> 50"}, {"smiles": "CCSc1nnc(NC(=O)CS(=O)(=O)c2c[nH]c3ccccc23)s1", "IC50": "> 50"}, {"smiles": "c1ccn2cc(CSc3nnc(C4CC4)o3)nc2c1", "IC50": "> 50"}, {"smiles": "CCCNc1nnc(SCc2cscn2)s1", "IC50": "> 50"}, {"smiles": "O=C(Cc1ccc2c(c1)CCC2)NCCc1ccco1", "IC50": "> 50"}, {"smiles": "COc1ccc(SCCc2ccc(C)nc2)cc1", "IC50": "> 50"}, {"smiles": "Cc1ccc2[nH]c3nc(SCC(=O)Nc4sc5c(c4C#N)CCCC5)nnc3c2c1", "IC50": "> 50"}, {"smiles": "COc1ccc2[nH]c3nc(SCC(=O)Nc4nc(C(C)(C)C)cs4)nnc3c2c1", "IC50": 27.1}, {"smiles": "c1cnc(SCCOc2ccc3c(c2)CCC3)nc1", "IC50": "> 50"}]}]}
